Assay [1] has as its target T1, Sirt1 (Mus musculus, UniProt Q923E4).
T1 sequence (Q923E4 1-737): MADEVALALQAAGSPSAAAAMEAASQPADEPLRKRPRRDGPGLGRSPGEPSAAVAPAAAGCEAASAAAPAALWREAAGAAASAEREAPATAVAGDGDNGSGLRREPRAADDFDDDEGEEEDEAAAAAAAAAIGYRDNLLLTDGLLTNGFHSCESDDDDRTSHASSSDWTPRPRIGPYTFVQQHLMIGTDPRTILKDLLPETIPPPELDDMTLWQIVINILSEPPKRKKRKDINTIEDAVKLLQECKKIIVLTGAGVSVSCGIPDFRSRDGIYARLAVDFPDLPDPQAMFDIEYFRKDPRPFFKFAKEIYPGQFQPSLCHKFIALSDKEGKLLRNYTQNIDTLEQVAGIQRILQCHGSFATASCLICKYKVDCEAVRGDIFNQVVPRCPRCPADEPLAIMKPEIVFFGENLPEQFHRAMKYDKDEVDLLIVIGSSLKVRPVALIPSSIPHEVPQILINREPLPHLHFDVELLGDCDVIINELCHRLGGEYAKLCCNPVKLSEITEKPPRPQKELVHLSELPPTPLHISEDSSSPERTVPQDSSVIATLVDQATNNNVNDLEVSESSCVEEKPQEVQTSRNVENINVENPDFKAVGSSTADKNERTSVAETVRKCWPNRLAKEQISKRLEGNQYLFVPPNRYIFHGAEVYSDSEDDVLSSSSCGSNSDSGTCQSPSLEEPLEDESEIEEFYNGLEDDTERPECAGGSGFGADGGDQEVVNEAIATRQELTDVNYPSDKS
The assay is described as follows: Inhibition of Sirt1 deacetylation of p53 in transfected H1299 cells. The assay is classed as cell-based. The settings on record: 10-fold molar excess of expression vector, 20 μM etoposide 1 hr. The essentials: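 H1299 cells transiently co-transfected with expression vectors for p53 and V5-tagged Sirt1, plus a 10-fold molar excess of a vector expressing the Flag-tagged test peptide (with or without a nuclear localization signal). After 48 h, cells are exposed to 20 μM etoposide for 1 hr before harvest. Acetylated p53 is detected by immunoblot with an antibody specific for acetyl-K382.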

Assay [2] addresses T1, Sirt1. The settings on record: binds to deacetylase core of Sirt1; ref Kim et al., 2008; Zhao et al.; cited from earlier work.

Turning to “DBC1: Deleted in Breast Cancer 1, endogenous Sirt1 inhibitor”, the “inhibition of Sirt1 activity in vivo (p53 deacetylation)” value with Sirt1 [1] is “also inhibited Sirt1 activity”. Besides, the “effect on Sirt1 activity” value with Sirt1 [2] is listed as “inhibits its activity”.

The values above are taken from paper PMC3240942 (Molecular cell, 2011).
